Data taken from ChEMBL document CHEMBL1137710, “Synthesis and in vitro antitumor activity of new quinoxaline derivatives” (2009).

How the values were obtained:
Assay type in all cases: functional
MCF7 [1] = test: Anticancer activity against human MCF7 cells assessed as cell growth at 100 uM after 48 hrs by sulforhodamine B assay; conditions: MCF7, 48 h, read-out: Activity
SF-295 = test: Growth inhibition of human SF295 cells after 48 hrs by sulforhodamine B assay; conditions: SF-295, 48 h; for TGI: read-out: pTGI (converted)
In short: (§1)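 NCI 60-human-tumor-cell-line panel, with compounds tested over a 5-log dose range. Values are taken from dose-response curves as log10 molar concentrations: GI50 is 50% net growth inhibition, TGI is total growth inhibition, and LC50 is 50% net cell death.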

A549 = test: Growth inhibition of human A549 cells after 48 hrs by sulforhodamine B assay; conditions: A549, 48 h; for TGI: read-out: pTGI (converted); in short: as §1
U-251 = test: Growth inhibition of human U251 cells after 48 hrs by sulforhodamine B assay; conditions: U-251, 48 h; for TGI: read-out: pTGI (converted)
In short: (§2)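 Run in the NCI 60-human-tumour-cell-line panel, tested over a 5-log dose range. Dose–response curves gave three values per cell line, each as a log10 molar concentration: GI50 (50% inhibition of net cell growth), TGI (total inhibition of net growth) and LC50 (50% net cell death). The mean graph midpoint is the arithmetic mean over all lines, with insensitive lines entered at the highest concentration tested.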

HCT-116 = test: Growth inhibition of human HCT116 cells after 48 hrs by sulforhodamine B assay; conditions: HCT-116, 48 h; for TGI: read-out: pTGI (converted); in short: as §1
PC-3 = test: Growth inhibition of human PC3 cells after 48 hrs by sulforhodamine B assay; conditions: PC-3, 48 h; for CC50: read-out: pLC50 (the source's name) (converted); for TGI: read-out: pTGI (converted); in short: as §1
SF-268 [2] = test: Growth inhibition of human SF268 cells after 48 hrs by sulforhodamine B assay; conditions: SF-268, 48 h; for TGI: read-out: pTGI (converted); in short: as §1
COLO 205 = test: Growth inhibition of human COLO205 cells after 48 hrs by sulforhodamine B assay; conditions: COLO 205, 48 h; for TGI: read-out: pTGI (converted); in short: as §1
OVCAR-8 = test: Growth inhibition of human OVCAR8 cells after 48 hrs by sulforhodamine B assay; conditions: OVCAR-8, 48 h; for CC50: read-out: pLC50 (the source's name) (converted); for TGI: read-out: pTGI (converted); in short: as §1
NCI-H460 = test: Anticancer activity against human NCI-H460 cells assessed as cell growth at 100 uM after 48 hrs by sulforhodamine B assay; conditions: NCI-H460, 48 h, read-out: Activity
SF-268 [3] = test: Anticancer activity against human SF268 cells assessed as cell growth at 100 uM after 48 hrs by sulforhodamine B assay; conditions: SF-268, 48 h, read-out: Activity
SW-620 = test: Growth inhibition of human SW620 cells after 48 hrs by sulforhodamine B assay; conditions: SW-620, 48 h; for CC50: read-out: pLC50 (the source's name) (converted); for TGI: read-out: pTGI (converted); in short: as §2
SK-MEL-28 = test: Growth inhibition of human SK-MEL-28 cells after 48 hrs by sulforhodamine B assay; conditions: SK-MEL-28, 48 h; for CC50: read-out: pLC50 (the source's name) (converted); for TGI: read-out: pTGI (converted); in short: as §1
SR = test: Growth inhibition of human SR cells after 48 hrs by sulforhodamine B assay; in short: as §2
SK-MEL-2 = test: Growth inhibition of human SK-MEL-2 cells after 48 hrs by sulforhodamine B assay; conditions: SK-MEL-2, 48 h; for CC50: read-out: pLC50 (the source's name) (converted); for TGI: read-out: pTGI (converted); in short: as §1
[4] = Growth inhibition of human Hs 578T cells after 48 hrs by sulforhodamine B assay; conditions: for CC50: read-out: pLC50 (the source's name) (converted); for TGI: read-out: pTGI (converted); in short: as §1
UACC-257 = test: Growth inhibition of human UACC257 cells after 48 hrs by sulforhodamine B assay; conditions: UACC-257, 48 h; for CC50: read-out: pLC50 (the source's name) (converted); for TGI: read-out: pTGI (converted); in short: as §2
SK-MEL-5 = test: Growth inhibition of human SK-MEL-5 cells after 48 hrs by sulforhodamine B assay; conditions: SK-MEL-5, 48 h; for CC50: read-out: pLC50 (the source's name) (converted); for TGI: read-out: pTGI (converted); in short: as §1
IGROV-1 = test: Growth inhibition of human IGROV1 cells after 48 hrs by sulforhodamine B assay; conditions: IGROV-1, 48 h; for CC50: read-out: pLC50 (the source's name) (converted); for TGI: read-out: pTGI (converted); in short: as §1
LOX IMVI = test: Growth inhibition of human LOXIMVI cells after 48 hrs by sulforhodamine B assay; conditions: for TGI: read-out: pTGI (converted); in short: as §1
OVCAR-5 = test: Growth inhibition of human OVCAR5 cells after 48 hrs by sulforhodamine B assay; conditions: OVCAR-5, 48 h; for CC50: read-out: pLC50 (the source's name) (converted); for TGI: read-out: pTGI (converted); in short: as §1
MDA-MB-435 = test: Growth inhibition of human MDA-MB-435 cells after 48 hrs by sulforhodamine B assay; conditions: MDA-MB-435, 48 h; for CC50: read-out: pLC50 (the source's name) (converted); for TGI: read-out: pTGI (converted); in short: as §1
[5] = Growth inhibition of human […] cells after 48 hrs by sulforhodamine B assay; conditions: for TGI: read-out: pTGI (converted); in short: as §1
NCI-H23 = test: Growth inhibition of human NCI-H23 cells after 48 hrs by sulforhodamine B assay; conditions: NCI-H23, 48 h; for TGI: read-out: pTGI (converted); in short: as §1
MCF7 [6] = test: Growth inhibition of human MCF7 cells after 48 hrs by sulforhodamine B assay; conditions: MCF7, 48 h; for CC50: read-out: pLC50 (the source's name) (converted); for TGI: read-out: pTGI (converted); in short: as §1
NCI-H322M = test: Growth inhibition of human NCI-H322M cells after 48 hrs by sulforhodamine B assay; conditions: for TGI: read-out: pTGI (converted); in short: as §1
RXF 393 = test: Growth inhibition of human RXF393 cells after 48 hrs by sulforhodamine B assay; conditions: RXF 393, 48 h; for CC50: read-out: pLC50 (the source's name) (converted); for TGI: read-out: pTGI (converted); in short: as §1
SNB-19 = test: Growth inhibition of human SNB19 cells after 48 hrs by sulforhodamine B assay; conditions: SNB-19, 48 h; for TGI: read-out: pTGI (converted); in short: as §2
DU-145 = test: Growth inhibition of human DU145 cells after 48 hrs by sulforhodamine B assay; conditions: DU-145, 48 h; for CC50: read-out: pLC50 (the source's name) (converted); for TGI: read-out: pTGI (converted); in short: as §1

## COc1cc(CNc2nc3cc(N)cc(N)c3nc2-c2ccccc2)cc(OC)c1OC
MCF7 [1]
  growth at 100 µM: 0%
SF-295
  GI50: 1.66 µM
  LC50 (50% net cell kill): 37.2 µM
  TGI: 5.62 µM
A549
  GI50: 4.27 µM
  LC50: > 50.1 µM
  TGI: 33.1 µM
U-251
  GI50: 1.74 µM
  LC50 (50% net cell kill): 30.2 µM
  TGI: 6.31 µM
HCT-116
  GI50: 9.77 µM
  LC50 (concentration causing 50% net cell death): 37.2 µM
  TGI: 19.1 µM
PC-3
  GI50: 2.19 µM
  CC50: > 50.1 µM
  TGI: > 50.1 µM
SF-268 [2]
  GI50: 2.95 µM
  LC50: 49 µM
  TGI: 14.1 µM
COLO 205
  GI50: 3.8 µM
  LC50 (50% net cell kill): > 50.1 µM
  TGI: > 50.1 µM
OVCAR-8
  GI50: 6.92 µM
  CC50: 31.6 µM
  TGI: 14.8 µM
NCI-H460
  growth at 100 µM: 7%
SF-268 [3]
  growth at 100 µM: 15%
SW-620
  GI50: 1.55 µM
  CC50: > 50.1 µM
  TGI: 4.47 µM
SK-MEL-28
  GI50: 8.51 µM
  CC50: 36.3 µM
  TGI: 17.8 µM
SR
  GI50: 0.891 µM
  LC50 (concentration giving 50% net cell death): > 50.1 µM
SR; read-out: pTGI (converted)
  TGI: > 50.1 µM
SK-MEL-2
  GI50: 16.2 µM
  CC50: > 50.1 µM
  TGI: > 50.1 µM
[4]
  GI50: 3.02 µM
  CC50: > 50.1 µM
  TGI: 33.1 µM
UACC-257
  GI50: 3.47 µM
  CC50: 27.5 µM
  TGI: 10.7 µM
SK-MEL-5
  GI50: 0.724 µM
  CC50: 29.5 µM
  TGI: 7.76 µM
IGROV-1
  GI50: 9.12 µM
  CC50: > 50.1 µM
  TGI: > 50.1 µM
LOX IMVI
  GI50: 3.16 µM
  LC50: 26.3 µM
  TGI: 10.5 µM
OVCAR-5
  GI50: 21.4 µM
  CC50: > 50.1 µM
  TGI: > 50.1 µM
MDA-MB-435
  GI50: 0.229 µM
  CC50: 2.88 µM
  TGI: 0.912 µM
[5]
  GI50: 0.692 µM
  LC50: > 50.1 µM
  TGI: 3.02 µM
NCI-H23
  GI50: 8.71 µM
  LC50 (50% net cell kill concentration): 33.9 µM
  TGI: 17 µM
MCF7 [6]
  GI50: 1.55 µM
  CC50: > 50.1 µM
  TGI: > 50.1 µM
NCI-H322M
  GI50: 3.02 µM
  LC50: > 50.1 µM
  TGI: 15.8 µM
RXF 393
  GI50: 7.41 µM
  CC50: > 50.1 µM
  TGI: 20 µM
SNB-19
  GI50: 7.24 µM
  LC50: > 50.1 µM
  TGI: 20.9 µM
DU-145
  GI50: 5.25 µM
  CC50: > 50.1 µM
  TGI: 20 µM

## Nc1cc(N)c2nc(-c3ccccc3)c(Oc3ccc(Cl)c(Cl)c3)nc2c1
MCF7 [1]
  growth at 100 µM: 2%
SF-295
  GI50: 13.8 µM
  LC50 (50% net cell kill): 69.2 µM
  TGI: 30.9 µM
A549
  GI50: 18.2 µM
  LC50: > 100 µM
  TGI: 43.7 µM
U-251
  GI50: 12 µM
  LC50 (50% net cell kill): 83.2 µM
  TGI: 31.6 µM
HCT-116
  GI50: 15.8 µM
  LC50 (concentration causing 50% net cell death): > 100 µM
  TGI: 47.9 µM
PC-3
  GI50: 3.02 µM
  CC50: > 100 µM
  TGI: 14.5 µM
SF-268 [2]
  GI50: 17 µM
  LC50: > 100 µM
  TGI: 52.5 µM
COLO 205
  GI50: 20.4 µM
  LC50 (50% net cell kill): > 100 µM
  TGI: 67.6 µM
OVCAR-8
  GI50: 28.2 µM
  CC50: > 100 µM
  TGI: 89.1 µM
NCI-H460
  growth at 100 µM: 0%
SF-268 [3]
  growth at 100 µM: 0%
SW-620
  GI50: 9.77 µM
  CC50: 91.2 µM
  TGI: 30.2 µM
SK-MEL-28
  GI50: 21.4 µM
  CC50: > 100 µM
  TGI: 64.6 µM
SR
  LC50 (concentration giving 50% net cell death): > 100 µM
SK-MEL-2
  GI50: 5.62 µM
  CC50: 89.1 µM
  TGI: 23.4 µM
[4]
  GI50: 10.7 µM
  CC50: > 100 µM
  TGI: 33.9 µM
UACC-257
  GI50: 28.2 µM
  CC50: > 100 µM
  TGI: 87.1 µM
SK-MEL-5
  GI50: 9.77 µM
  CC50: 83.2 µM
  TGI: 28.8 µM
IGROV-1
  GI50: 11.5 µM
  CC50: 91.2 µM
  TGI: 32.4 µM
LOX IMVI
  GI50: 16.2 µM
  LC50: 72.4 µM
  TGI: 33.9 µM
OVCAR-5
  GI50: 25.1 µM
  CC50: > 100 µM
  TGI: 58.9 µM
MDA-MB-435
  GI50: 5.01 µM
  CC50: 93.3 µM
  TGI: 20.9 µM
[5]
  GI50: 3.47 µM
  LC50: > 100 µM
  TGI: > 100 µM
NCI-H23
  GI50: 15.5 µM
  LC50 (50% net cell kill concentration): > 100 µM
  TGI: 39.8 µM
MCF7 [6]
  GI50: 14.1 µM
  CC50: > 100 µM
  TGI: 70.8 µM
NCI-H322M
  GI50: 21.4 µM
  LC50: > 100 µM
  TGI: 58.9 µM
RXF 393
  GI50: 6.03 µM
  CC50: > 100 µM
  TGI: 58.9 µM
SNB-19
  GI50: 20.9 µM
  LC50: > 100 µM
  TGI: 52.5 µM
DU-145
  GI50: 29.5 µM
  CC50: > 100 µM
  TGI: > 100 µM
